Measured values from ChEMBL document CHEMBL1157704, “Potent activity against K562 cells by polyamide-seco-CBI conjugates targeting histone H4 genes” (Bioorg Med Chem, 2010).
The source made the active and inactive calls.

Legend:
Format in all cases: functional
K562 [1] = test: Effect on SLFN14 gene expression in human K562 cells assessed as change in mRNA transcript expression at 10 nM after 48 hrs by DNA microarray analysis relative to control
Outline: (§1)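 K562 CML cells (b3a2 Bcr-Abl) in standard ATCC-recommended culture, exposed once to 10 nM conjugate and harvested at 48 h. Untreated controls were also collected at 48 h. Transcripts were profiled on Human Gene 1.0 ST whole-genome oligonucleotide arrays, and each treated level was expressed relative to the untreated control, with a cutoff of at least twofold change.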

K562 [2] = test: Effect on HIST1H4H gene expression in human K562 cells assessed as down-regulation of mRNA transcript expression at 10 nM after 48 hrs by DNA microarray analysis relative to control; outline: as §1
K562 [3] = test: Induction of apoptosis in human K562 cells assessed as late apoptotic cells at 250 nM after 48 hrs by annexin-V FITC and propidium iodide staining-based FACS analysis
Outline: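 Treated K562 cells […] stained with Annexin V-FITC/propidium iodide. Apoptosis was scored by two-dimensional flow cytometry at a core FACS facility.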

K562 [4] = test: Induction of apoptosis in human K562 cells assessed as viable cells at 125 nM after 48 hrs by annexin-V FITC and propidium iodide staining-based FACS analysis; conditions: K562, 48 h, read-out: Activity
Outline: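 K562 cells were exposed to conjugate in culture medium for 48 h, then stained with annexin V-FITC plus propidium iodide. Cell populations were quantified by flow cytometry.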

K562 [5] = test: Effect on SLC4A1 gene expression in human K562 cells assessed as change in mRNA transcript expression at 10 nM after 48 hrs by DNA microarray analysis relative to control; outline: as §1
K562 [6] = test: Effect on HIST1H2B gene expression in human K562 cells assessed as change in mRNA transcript expression at 10 nM after 48 hrs by DNA microarray analysis relative to control
Outline: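 Transcripts were profiled on Affymetrix GeneChip Human Gene 1.0 ST arrays in K562 cells treated at 10 nM. Treated cells were collected at 6, 12, 24 and 48 h; untreated controls were collected at 48 h. Transcripts changed at least twofold versus control were scored.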

K562 [7] = test: Cell cycle arrest in human K562 cells assessed as increase in accumulation at S phase at 125 to 250 nM after 48 hrs propidium iodide staining-based FACS analysis
Outline: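 K562 cells, from ATCC and kept under ATCC-recommended conditions, were treated for 48 h and pelleted at 200g for 5 min. They were resuspended in PBS, fixed with prechilled 70% ethanol and stained with propidium iodide at 50 µg/mL. DNA content was read by flow cytometry to assign the G0–G1, S and G2–M fractions; sub-2C DNA content was taken as apoptosis.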

K562 [8] = test: Effect on ITGB3 gene expression in human K562 cells assessed as change in mRNA transcript expression at 10 nM after 48 hrs by DNA microarray analysis relative to control; outline: as §1
K562 [9] = test: Effect on UBE2W gene expression in human K562 cells assessed as change in mRNA transcript expression at 10 nM after 48 hrs by DNA microarray analysis relative to control
Outline: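 K562 CML cells (b3a2 Bcr-Abl) kept under standard culture conditions were exposed to 10 nM conjugate and harvested at 6, 12, 24 and 48 h. Untreated controls were harvested at 48 h. Whole-transcript oligonucleotide microarray profiling was done, and changes of at least twofold versus control were scored.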

CC(=O)Nc1cn(C)c(C(=O)Nc2cn(C)c(C(=O)NCCC(=O)Nc3cn(C)c(C(=O)NCCCC(=O)Nc4cc(C(=O)Nc5cn(C)c(C(=O)Nc6ccc7[nH]c(C(=O)N8CC(CCl)c9c8cc(O)c8ccccc98)cc7c6)n5)n(C)c4)n3)n2)n1 (centres undefined)
fold change (FC) (K562 [1]): >=2 | fold change (FC) (K562 [2]): 2.11 | Activity (K562 [3]): 8.53% | viability at 0.125 µM (K562 [4]): 80.3% | fold change (FC) (K562 [5]): >=2 | fold change (FC) (K562 [6]): >=2 | Activity (K562 [7]): Active | fold change (FC) (K562 [8]): >=2 | fold change (FC) (K562 [9]): >=2
